Compound activity (PubChem BioAssay)
Rtt109 Vps75: inhibitors of Candida albicans Rtt109/Vps75 histone acetyltransferase. purified Rtt109/Vps75, ThioGlo CoA-SH fluorescence, 4 h. inhibition, % at 34.9 µM. actives 0.16% (n = 330,000);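 active = inhibition of at least 50% in every replicate; inconclusive = best replicate reaches 50% inhibition but some replicates fall short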
Glyco luc inh: blocks N-linked glycosylation in D54 reporter cells | D54 ERlucT glycosylation luciferase reporter, 24 h; percent of 100 nM tunicamycin response | reporter increase, % at 12.5 µM | actives 0.23% (n = 360,000);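 active = mean luciferase reporter signal, scaled so untreated is 0 and the glycosylation-blocking control 100, at or above a set limit in every replicate; inconclusive = mean reaches the limit but not every replicate does; inactive = mean below the limit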;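 also: luciferase carries N-glycosylation sites so blocking glycosylation raises the light; 0% = median of neutral control wells and 100% = median of 100 nM tunicamycin wells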
SR-BI HDL uptake: inhibitors of mouse SR-BI mediated HDL lipid uptake. ldlA[mSR-BI] CHO cells, DiI-HDL uptake fluorescence, 3 h. AID 488896. actives 0.96% (n = 320,000). inhibition, % at 12.5 µM;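 active = mean replicate inhibition of at least 70% and a set share of replicates each scoring 70 or more; inconclusive = meets just one of the two criteria; inactive = fails both criteria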;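 also: 0% = median of neutral control wells and 100% = median of positive control wells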
Target sequence (Q61009 whole entry, looked up): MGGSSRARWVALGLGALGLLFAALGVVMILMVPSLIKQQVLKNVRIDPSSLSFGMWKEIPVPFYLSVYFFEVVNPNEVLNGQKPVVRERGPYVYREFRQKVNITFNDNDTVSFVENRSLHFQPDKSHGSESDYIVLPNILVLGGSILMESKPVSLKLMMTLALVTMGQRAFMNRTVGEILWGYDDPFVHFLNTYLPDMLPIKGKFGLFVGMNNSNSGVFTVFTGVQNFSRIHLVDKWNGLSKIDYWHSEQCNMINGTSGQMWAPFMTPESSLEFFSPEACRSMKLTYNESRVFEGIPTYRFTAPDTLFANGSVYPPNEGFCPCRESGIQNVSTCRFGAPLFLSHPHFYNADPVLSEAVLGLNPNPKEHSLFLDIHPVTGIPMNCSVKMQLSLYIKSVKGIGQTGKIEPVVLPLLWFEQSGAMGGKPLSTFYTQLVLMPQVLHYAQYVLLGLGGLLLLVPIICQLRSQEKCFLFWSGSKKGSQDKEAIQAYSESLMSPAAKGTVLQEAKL
Env fusion inh: inhibitors of HIV Env-mediated cell fusion. HeLa-JRFL Env/CEM21 cell fusion, luciferase. inhibition, % at 12.3 µM. actives 1.1% (n = 360,000);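 active = mean replicate inhibition score of at least 50 and every replicate individually at or above 50; inconclusive = only one of the two criteria met; inactive = mean below 50 and not all replicates reaching 50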;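 also: 0% = plate neutral controls and 100% = maraviroc near 300 nM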
PglD DTNB: inhibitors of Campylobacter jejuni PglD acetyltransferase | purified PglD enzyme, DTNB colorimetric CoA detection | inhibition, % at 12.5 µM | actives 0.098% (n = 360,000); in the data active = inhibition above about 16%, passing the limit was not always enough; inconclusive = no clear call, values can overlap the other calls
SR-BI uptake up: activators of SR-BI mediated HDL lipid uptake; activation, % at 12.5 µM; CHO ldlA[mSR-BI] cells, DiI-HDL uptake fluorescence, 3 h; 100 = double the neutral-control signal; actives 0.096% (n = 320,000); AID 504775;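 active = mean replicate activation of at least 60% and every replicate at or above 60%; inconclusive = mean or all-replicate condition met, but not both; inactive = mean below 60% and not all replicates reaching 60%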;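 also: 0% = median plate neutral-control signal and 100% = twice that signal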
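System: CHO ldlA[mSR-BI] cells / Medium: HEPES-buffered (25 mM, pH 7.4) F12 plus 0.5% BSA / Probe or stimulus: labelled HDL, 10 µg/mL / Doses: single compound concentration, delivered by pin transfer / Schedule: 3 h, 37 °C / Measured by: DiI fluorescence, bottom read / Measure: cell-associated DiI fluorescence as measure of HDL uptake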
An asterisk follows results filed as active; ? = inconclusive; . = no result shown; ! = not confirmed by another sample; [ ] = remark or other dose. Only some compounds are listed: those with a hit (about 1.9% of all), similar ones and a draw of the others.

SMILES	Rtt109 Vps75	Glyco luc inh	SR-BI HDL uptake	Env fusion inh	PglD DTNB	SR-BI uptake up
COc1cc(/C=N/NC(=S)NC2CC3CC2C2C=CCC32)ccc1O (centres undefined)	16	6	73*	-5	.	-73
C[C@H](CO)N1C[C@H](C)[C@H](CN(C)C(=O)Cc2ccccn2)Oc2ncc(C#C[C@@H](C)O)cc2C1=O	.	.	.	-5[16.7 µM]	1	.
COc1ccccc1CNC(=O)c1cc(-c2ccccc2C)n(CC2CC(c3cccc([N+](=O)[O-])c3)=NO2)n1 (centres undefined)	5	-6	61	60*	-5	-61
Cc1nc2c3cc(F)ccc3n(Cc3ccc(F)cc3)c2s1	41	23	80*	35	.	-80
COc1ccc(NC(=O)c2ccc(CNc3c(NC4CCCCC4)c(=O)c3=O)cc2)cc1OC	0	-1	78*!	18	1	-78
COc1ccc(CN(C)C[C@H]2Oc3ccc(NC(=O)C4CCCCC4)cc3CC(=O)N([C@@H](C)CO)C[C@@H]2C)cc1	.	.	.	-16[16.7 µM]	3	.
CNC[C@H]1Oc2ccc(NC(=O)Nc3ccc(OC)cc3)cc2CC(=O)N([C@H](C)CO)C[C@@H]1C	.	.	.	1[16.7 µM]	-2	.
COc1ccc(CN2[C@@H]3CN(C(=O)Nc4ccc(F)cc4)c4ccccc4[C@@H]3[C@@H]2CO)cc1	.	.	.	.	-3	.
Cc1ccc(C(=O)Nc2ccc(N3CCCC3)cc2)c(C)c1	12	-1	84*	-12	.	-84
O=C1[C@H](Cc2ccccc2)NCC=CC[C@@H](c2ccco2)N1Cc1ccccc1	5	-1	-7	33	1	7
COc1ccc(NC(=O)Nc2ccc3c(c2)C(=O)N([C@@H](C)CO)C[C@@H](C)[C@H](CN(C)Cc2ccccc2)OCCCC[C@@H](C)O3)cc1	.	.	.	-4[16.7 µM]	-1	.
Cc1ccc(CSCCNC(=O)c2ccc(Cl)c(S(=O)(=O)N3CCOCC3)c2)cc1	7	0	-6	85*	-2	6
Cc1[nH]c(C)c(C(=O)/C=C/c2ccc([N+](=O)[O-])cc2)c1C	0	42*	45	-54	-2	-45
CO[C@@H]1CN(C)C(=O)c2cc(NC(=O)NC(C)C)ccc2OC[C@H](C)N(C(=O)CC2CC2)C[C@H]1C	.	.	.	7[16.7 µM]	0	.
COc1ccc2nc3cc([N+](=O)[O-])ccc3c(NNc3ccc([N+](=O)[O-])cc3)c2c1	-8	-10	121*	-4	.	-121
Cc1sc2ncnc(N3CCN(S(=O)(=O)c4ccc(C(C)(C)C)cc4)CC3)c2c1C	11	-6	-3	15	-7	3
CO[C@@H]1CN(C)C(=O)c2ccc(NC(C)=O)cc2OC[C@@H](C)N(C(=O)c2ccncc2)C[C@@H]1C	.	.	.	.	2	.
CCOC(=O)[C@@H](C)N(Cc1ccc(OC)cc1)S(=O)(=O)N(Cc1ccccc1)[C@H](C(=O)OC)C(C)C	5	-14	-7	92*	-3	7
COc1ccc(-c2ccc3c(c2)S(=O)(=O)c2cccc(C(=O)NCCOc4ccccc4)c2C3=O)cc1OC	3	-6	73*	.	-2	-73
O=C(CCN1CCCCC1)N[C@@H]1CC[C@H](CCNS(=O)(=O)c2ccc(Cl)cc2)O[C@@H]1CO	.	.	.	-4[16.7 µM]	7	.
O=C(Nc1ccc(NC(=O)c2ccc(Cl)cc2Cl)cc1)c1cccs1	8	-5	21	1	0	-21
COCC(=O)N(C)C[C@H]1Oc2cc(-c3ccc(C#N)cc3)ccc2S(=O)(=O)N([C@H](C)CO)C[C@@H]1C	.	.	.	13[16.7 µM]	.	.
CCCCCCC(=O)N(O)C1CC(=O)N(c2ccc(C)cc2)C1=O (centres undefined)	11	38*	-15	?	4	15
CCOC(=O)c1c(NC(=O)CCN2C(=O)c3ccccc3C2=O)sc(C(=O)OC(C)C)c1C	32	-3	73*	7	.	-73
O=C(C[C@H]1CC[C@H]2[C@@H](COC[C@H](O)CN2Cc2cc(F)cc(F)c2)O1)NC1CCCC1	.	.	.	21[16.7 µM]	4	.
SMILES	Rtt109 Vps75	Glyco luc inh	SR-BI HDL uptake	Env fusion inh	PglD DTNB	SR-BI uptake up
C[C@H]1CCCCO[C@H](CN(C)C(=O)Nc2ccc(F)cc2)[C@@H](C)CN([C@@H](C)CO)C(=O)c2cc(NC(=O)Nc3ccc(F)cc3)ccc2O1	.	.	.	62*[16.7 µM]	0	.
CC(=O)NCC(=O)OCC(=O)c1ccc(Br)cc1	-5	0	24	-39	-2	-24
CCOC(=O)c1cc(-c2ccc(OC)cc2)nc2c1c(C)nn2CCC#N	-43	-2	74*	-78	-3	-74
O=C(NCC[C@H]1CC[C@H](NC(=O)C2CCCCC2)[C@@H](CO)O1)Nc1ccc(Cl)cc1	.	.	.	-36[16.7 µM]	9	.
COc1ccc(S(=O)(=O)N(C)C[C@H]2Oc3ccc(NC(=O)C4CCCCC4)cc3CC(=O)N([C@H](C)CO)C[C@H]2C)cc1	.	.	.	-2[16.7 µM]	8	.
O=C(/C=C/c1ccccc1)Nc1cc(NC(=O)/C=C/c2ccccc2)cc(C(=O)O)c1	-5	0	0	1	2	0
CCOC(=O)/C(=N\Nc1ccc(Cl)cc1)c1csc(Nc2ccccc2)n1	-2	-4	110*	-47	-1	-110
Cc1cc(C)n(-c2ccc(C(=O)Nc3nc4ccccc4s3)cc2)n1	-16	-2	70*	.	-2	-70
COc1ccc(/C=C/C(=O)c2ccc3c4c(cccc24)CC3)cc1OC	3	34*	13	-6	.	-13
COc1ccc(C(=O)Nc2ccc(NC(=O)c3cc(OC)c(OC)c(OC)c3)cn2)cc1	-7	0	77*	16	7	-77
COC(C(=O)C(O)C(C)O)C1Cc2cc3cc(OC4CC(OC5CC(O)C(O)C(C)O5)C(O)C(C)O4)c(C)c(O)c3c(O)c2C(=O)C1OC1CC(OC2CC(OC3CC(O)C(OC)C(C)O3)C(O)C(C)O2)C(O)C(C)O1 (centres undefined)	1	-7	10	78*	.	-10
COC(=O)C1=C(C)N(Cc2cccc(C(F)(F)F)c2)C(=NCc2ccc(OC)cc2)NC1c1ccccc1 (centres undefined)	.	.	.	55*	.	.
O=C(Nc1ccc2ncccc2c1)c1ccccc1Br	-4	-4	-214	.	2	214*
O=C(CCCC(=O)N(c1ccc2c(c1)OCCO2)C(C(=O)NC1CCCCC1)c1ccc(F)cc1)Nc1ccccn1 (centres undefined)	.	4	-3	69*	-2	3
C[C@@H]1CN([C@H](C)CO)C(=O)c2cc(NC(=O)Nc3ccc(C(F)(F)F)cc3)ccc2O[C@H]1CN(C)C(=O)Nc1cccc2ccccc12	.	.	.	13[16.7 µM]	2	.
CO[C@@H]1CN(C)C(=O)c2cc(C#N)ccc2OC[C@H]2O[C@@H](CC[C@H]2OC)CCN(C)C(=O)[C@H]1C	.	.	.	-2[16.7 µM]	-1	.
CCN(C(=O)CSc1ncnc2sc(C)c(C)c12)C1CCS(=O)(=O)C1 (centres undefined)	2	-1	-7	6	.	7
